For 5 molecules, inhibition in vivo and IC50 results are on record in ChEMBL document CHEMBL2057169, “Discovery of novel tricyclic compounds as squalene synthase inhibitors” (Bioorg Med Chem, 2012).

For orientation: inhibition in vivo means the relative decrease from the control value, in per cent. Broadly, the IC50 is the concentration at which inhibition is half-maximal.

For assay [1], the system named is marmosets. Briefly: Lipid lowering effect in marmosets assessed as reduction in plasma total cholesterol level at 100 mg/kg, po administered once daily for 7 days. The class given is functional. The settings on record: Callitrichinae sp., in Callithrix jacchus, 168 h. The method in brief: (§1)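 Common marmosets, n = 8 per group, matched for body weight and plasma lipids. They were dosed orally at 100 mg/kg in 0.5% methylcellulose (5 ml/kg) once daily for 7 days. Nonfasted blood was drawn before dosing and the morning after the last dose. HDL was precipitated, then its cholesterol assayed enzymatically; non-HDL = total minus HDL cholesterol. Change was expressed relative to pre-values.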

In assay [2] the test system is marmosets. As to the kind of experiment: Lipid lowering effect in marmosets assessed as reduction in plasma triglyceride level at 100 mg/kg, po administered once daily for 7 days. The conditions noted are these: Callitrichinae sp., in Callithrix jacchus, 168 h. Type of assay: functional. Put shortly: as §1
The test system of assay [3] is marmosets. Briefly: Lipid lowering effect in marmosets assessed as reduction in plasma HDL-cholesterol level at 100 mg/kg, po administered once daily for 7 days. The class given is functional. The conditions noted are these: Callitrichinae sp., in Callithrix jacchus, 168 h. Put shortly: as §1
Another assay has as its system Hepatocyte. As to the kind of experiment: Inhibition of cholesterol synthesis in rat hepatocytes assessed as formation of cholesterol using [14C]mevalonolactone as substrate after 1 hr by radioactivity assay. The class given is functional, cell-based. Put shortly:
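Rat hepatocytes isolated by two-step portal-vein perfusion (EGTA buffer, then 0.05% collagenase). Cells were kept if viability was over 80% by trypan blue and seeded at 10^6 cells/well in DMEM with 10% LPDS. Next day they got 5% LPDS medium with inhibitor at 0–3000 nM for 1 h at 37 °C, then [14C]mevalonolactone for 1 h. Lysates were saponified, [14C]cholesterol corrected by [3H]cholesterol recovery and BCA protein, and % inhibition taken versus 0 nM wells. Triplicate wells; three experiments.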

For assay [4], the system named is marmosets. Briefly: Lipid lowering effect in marmosets assessed as reduction in plasma non HDL-cholesterol level at 100 mg/kg, po administered once daily for 7 days. The settings on record: Callitrichinae sp., in Callithrix jacchus, 168 h. The class given is functional. The method in brief: as §1
In another assay the target is T1, Squalene synthase (Rattus norvegicus, UniProt Q02769).
T1 sequence (Q02769 whole entry): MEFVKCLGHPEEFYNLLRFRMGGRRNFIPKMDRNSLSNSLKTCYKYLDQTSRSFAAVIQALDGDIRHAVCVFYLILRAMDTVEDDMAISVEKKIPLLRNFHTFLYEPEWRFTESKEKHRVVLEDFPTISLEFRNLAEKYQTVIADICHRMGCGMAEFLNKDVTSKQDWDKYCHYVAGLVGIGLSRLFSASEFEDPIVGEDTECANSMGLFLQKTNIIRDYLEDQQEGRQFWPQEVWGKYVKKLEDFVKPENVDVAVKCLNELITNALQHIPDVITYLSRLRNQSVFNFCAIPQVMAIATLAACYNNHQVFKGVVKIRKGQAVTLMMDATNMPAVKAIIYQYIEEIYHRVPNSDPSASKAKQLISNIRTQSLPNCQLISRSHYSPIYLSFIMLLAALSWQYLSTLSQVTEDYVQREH
As to the kind of experiment: Inhibition of squalene synthase in rat hepatic cells. Type of assay: cell-based.

A further assay deals with Rattus norvegicus. Briefly: Inhibition of cholesterol synthesis in Wistar rat liver assessed as reduction of [14C]-cholesterol level at 3 mg/kg, po administered as single dose measured after 1 hr by liquid scintillation counting. The class given is functional. The method in brief:
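Male Wistar rats, 6 weeks old, n = 4-6, dosed orally at 3 mg/kg in 0.5% methylcellulose, with equimolar NaOH or NaHCO3 added; vehicle-only controls. At 1 h, [14C]mevalonic acid (5 µCi/5 ml/kg) was given ip, and rats were killed 1 h later.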

In the case of `COc1cccc([C@H]2O[C@H](CC(=O)N3CCC(CC(=O)O)CC3)c3cccn3-c3ccc(Cl)cc32)c1OC`, the inhibition in vivo at 100 mg/kg in the assay on marmosets [1] is 4%; in the assay on marmosets [2], 28%; in the assay with marmosets [3], -11%; in the assay with marmosets [4], 9%. For the same molecule, the IC50 in the assay on Hepatocyte is 49 nM.
For `COc1cccc([C@H]2O[C@H](CCn3ccc(CC(=O)O)n3)c3cccn3-c3ccc(Cl)cc32)c1OC`, the figures for the half-maximal inhibitory concentration (IC50) at Squalene synthase and in the assay with Hepatocyte were 1.3 nM and 58 nM, respectively. The inhibition in vivo at 100 mg/kg in the assay on marmosets [1] is 27%; with marmosets [2] it was 16%; in the assay with marmosets [3] it was -10%; in the assay with marmosets [4], 52%. Besides, the inhibition in vivo at 3 mg/kg in the assay on Rattus norvegicus turned out to be 64%.
For `COc1cccc([C@H]2O[C@H](CCn3nnc(CC(=O)O)n3)c3cccn3-c3ccc(Cl)cc32)c1OC`, the IC50 came out at 1.1 nM on Squalene synthase and 36 nM with Hepatocyte. For the same molecule, the inhibition in vivo at 100 mg/kg in the assay on marmosets [1] was determined as 14%; in the assay on marmosets [2] it was 12%; with marmosets [3], 6%; in the assay on marmosets [4], 21%. In addition, the inhibition in vivo at 3 mg/kg in the assay with Rattus norvegicus was found to be 86%.
As for `COc1cccc([C@H]2O[C@H](CCC(=O)N3CCC[C@H](C(=O)O)C3)c3cccn3-c3ccc(Cl)cc32)c1OC`, the half-maximal inhibitory concentration (IC50) against Squalene synthase was determined as 1.4 nM; with Hepatocyte, 70 nM. The inhibition in vivo at 100 mg/kg was 9% in the assay on marmosets [1], 21% in the assay with marmosets [2], -21% with marmosets [3] and 23% with marmosets [4]. Also, the inhibition in vivo at 3 mg/kg with Rattus norvegicus stood at 53%.
In the case of `COc1cccc([C@H]2O[C@H](CCn3cc(CC(=O)O)nn3)c3cccn3-c3ccc(Cl)cc32)c1OC`, the results for the 50% inhibitory concentration (IC50) on Squalene synthase and with Hepatocyte were 0.51 nM and 24 nM, respectively. Besides, the inhibition in vivo at 100 mg/kg was 10% with marmosets [1], 24% with marmosets [2], -8% with marmosets [3] and 21% in the assay on marmosets [4]. The inhibition in vivo at 3 mg/kg in the assay with Rattus norvegicus stood at 66%.
